According to PubChem BioAssay AID504899 (The Scripps Research Institute Molecular Screening Center, 2011):

Test system: DIO C57BL/6 mice, hepatic G6Pase mRNA, 15 mg/kg ip 6 d
Test: hepatic gluconeogenesis reduction in obese mice, late-stage follow-up, in vivo study for RORA inverse agonist project, diet-induced obese mice, pyruvate tolerance test, powder sample (AID 504899)
Conditions: stronger effect = lower value
Procedure, shortened: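 System – male diet-induced obese C57BL/6 mice, 30 weeks old, fed 65% kcal high-fat diet · Dosing – 15 mg/kg ip b.i.d. for 6 days · Times – 6 h fasting, glucose 0–60 min after pyruvate · Technique – glucometer blood glucose plus liver gene mRNA · Read-out basis – gene expression and glucose as % of vehicle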

SMILES: O=S(=O)(Nc1ccc(C(O)(C(F)(F)F)C(F)(F)F)cc1)c1cccs1
- PEPCK mRNA expression (DIO C57BL/6 mice, 15 mg/kg ip 6 d, measured here: hepatic PEPCK mRNA, % control): 51%
- blood glucose (DIO C57BL/6 mice, 15 mg/kg ip 6 d, measured here: pyruvate tolerance test blood glucose): 76%
- G6Pase mRNA expression (dose or concentration not given here): 52%
